Data as given in ChEMBL document CHEMBL4229382, “Phenylthiazoles with tert-Butyl side chain: Metabolically stable with anti-biofilm activity” (Eur J Med Chem, 2018).
Values after ≈ are worked out from the molar mass of the structure shown.

How the values were obtained:
Format in all cases: functional
Staphylococcus aureus [1] = assay: Antibacterial activity against methicillin-resistant Staphylococcus aureus NRS123 USA400 after 18 hrs by broth microdilution assay; settings: NRS123 USA400, 18 h
Procedure, shortened: (§1)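 Broth microdilution: inoculum from 0.5 McFarland suspension diluted to about 5 × 10^5 CFU/mL. Media were cation-adjusted Mueller-Hinton broth for staphylococci, brain heart infusion for E. faecium, and tryptone soya broth for E. faecalis, S. pneumoniae and L. monocytogenes.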

Staphylococcus aureus [2] = assay: Bactericidal activity against methicillin-resistant Staphylococcus aureus NRS386 incubated fo 18 hrs followed by re-plating on tryptic soy agar plates at 37 degC for 18 hrs by broth microdilution assay; settings: NRS386, 18 h
Staphylococcus aureus [3] = assay: Bactericidal activity against methicillin-sensitive Staphylococcus aureus NRS107 incubated fo 18 hrs followed by re-plating on tryptic soy agar plates at 37 degC for 18 hrs by broth microdilution assay; settings: NRS107, 18 h
Staphylococcus aureus [4] = assay: Antibacterial activity against methicillin-sensitive Staphylococcus aureus NRS107 after 18 hrs by broth microdilution assay; settings: NRS107, 18 h; procedure, shortened: as §1
Staphylococcus aureus [5] = assay: Bactericidal activity against methicillin-resistant Staphylococcus aureus NRS384 USA300 incubated fo 18 hrs followed by re-plating on tryptic soy agar plates at 37 degC for 18 hrs by broth microdilution assay; settings: NRS384 USA300, 18 h
Staphylococcus aureus [6] = assay: Bactericidal activity against methicillin-sensitive Staphylococcus aureus ATCC 6538 incubated fo 18 hrs followed by re-plating on tryptic soy agar plates at 37 degC for 18 hrs by broth microdilution assay; settings: ATCC 6538, 18 h
Staphylococcus aureus [7] = assay: Antibacterial activity against methicillin-sensitive Staphylococcus aureus ATCC 6538 after 18 hrs by broth microdilution assay; settings: ATCC 6538, 18 h; procedure, shortened: as §1
Staphylococcus aureus [8] = assay: Bactericidal activity against vancomycin-resistant Staphylococcus aureus VRS12 incubated fo 18 hrs followed by re-plating on tryptic soy agar plates at 37 degC for 18 hrs by broth microdilution assay; settings: VRS12, 18 h
Staphylococcus aureus [9] = assay: Bactericidal activity against vancomycin-resistant Staphylococcus aureus VRS10 incubated fo 18 hrs followed by re-plating on tryptic soy agar plates at 37 degC for 18 hrs by broth microdilution assay; settings: VRS10, 18 h
Staphylococcus aureus [10] = assay: Bactericidal activity against methicillin-resistant Staphylococcus aureus NRS385 incubated fo 18 hrs followed by re-plating on tryptic soy agar plates at 37 degC for 18 hrs by broth microdilution assay; settings: NRS385, 18 h
Staphylococcus aureus [11] = assay: Antibacterial activity against vancomycin-resistant Staphylococcus aureus VRS10 after 18 hrs by broth microdilution assay; settings: VRS10, 18 h; procedure, shortened: as §1
Staphylococcus aureus [12] = assay: Antibacterial activity against methicillin-resistant Staphylococcus aureus NRS384 USA300 after 18 hrs by broth microdilution assay; settings: NRS384 USA300, 18 h; procedure, shortened: as §1
Staphylococcus aureus [13] = assay: Bactericidal activity against methicillin-resistant Staphylococcus aureus NRS119 incubated fo 18 hrs followed by re-plating on tryptic soy agar plates at 37 degC for 18 hrs by broth microdilution assay; settings: NRS119, 18 h
Staphylococcus aureus [14] = assay: Bactericidal activity against methicillin-resistant Staphylococcus aureus NRS123 USA400 incubated fo 18 hrs followed by re-plating on tryptic soy agar plates at 37 degC for 18 hrs by broth microdilution assay; settings: NRS123 USA400, 18 h
Staphylococcus aureus [15] = assay: Antibacterial activity against vancomycin-resistant Staphylococcus aureus VRS12 after 18 hrs by broth microdilution assay; settings: VRS12, 18 h; procedure, shortened: as §1
Staphylococcus aureus [16] = assay: Antibacterial activity against methicillin-resistant Staphylococcus aureus 2658 RCMB after 18 hrs by broth microdilution assay; procedure, shortened: as §1

SMILES: CC(=O)NC[C@H]1CN(c2ccc(N3CCOCC3)c(F)c2)C(=O)O1 [LINEZOLID]
- MIC (Staphylococcus aureus [1]): 1 µg/mL (≈ 2.96 µM)
- MBC (Staphylococcus aureus [2]): 64 µg/mL (≈ 190 µM)
- MBC (Staphylococcus aureus [3]): 16 µg/mL (≈ 47.4 µM)
- MIC (Staphylococcus aureus [4]): 1 µg/mL (≈ 2.96 µM)
- MBC (Staphylococcus aureus [5]): 32 µg/mL (≈ 94.9 µM)
- MBC (Staphylococcus aureus [6]): 16 µg/mL (≈ 47.4 µM)
- MIC (Staphylococcus aureus [7]): 1 µg/mL (≈ 2.96 µM)
- MBC (Staphylococcus aureus [8]): 64 µg/mL (≈ 190 µM)
- MBC (Staphylococcus aureus [9]): 64 µg/mL (≈ 190 µM)
- MBC (Staphylococcus aureus [10]): 16 µg/mL (≈ 47.4 µM)
- MIC (Staphylococcus aureus [11]): 1 µg/mL (≈ 2.96 µM)
- MIC (Staphylococcus aureus [12]): 1 µg/mL (≈ 2.96 µM)
- MBC (Staphylococcus aureus [13]): > 64 µg/mL
- MBC (Staphylococcus aureus [14]): 32 µg/mL (≈ 94.9 µM)
- MIC (Staphylococcus aureus [15]): 1 µg/mL (≈ 2.96 µM)

SMILES: Cc1nc(-c2ccc(C(C)(C)C)cc2)sc1-c1ccnc(NC2CCCCC2)n1
- MIC (Staphylococcus aureus [16]): > 50 µg/mL

SMILES: Cc1nc(-c2ccc(C(C)(C)C)cc2)sc1-c1ccnc(N(C)C)n1
- MIC (Staphylococcus aureus [16]): > 50 µg/mL
